The values below come from PubChem BioAssay.

The source made the active and inactive calls.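 The calls were made as follows, unless noted: active = inhibition at or above 50% at 10 µM; inactive = inhibition below 50%.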

Test [1] can be described thus: inhibitors of TNFa-induced NFkB p65 translocation, primary screen, imaging, HUVEC, MLSMR starter and 10KST1 sets (AID 438;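 active = inhibition above 20% together with a positive visual image hit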;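 also: compound added about 3h40 before a 20 min TNFalpha stimulation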;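 as to inhibition: signal is the nuclear over cytoplasmic p65 intensity ratio per well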). Conditions: HUVEC TNFa-induced p65 nuclear translocation; cell count: measured here: nuclei count (cytotoxicity indicator), at 2.08 µM; inhibition: at 2 µM, stronger effect = higher value, 0% TNFa-plus-vehicle, 100% no-TNFa wells.
Test [2] is described as follows: inhibitors of mutant huntingtin aggregation, primary screen, imaging, exon1htt(103Q)mCFP cells, high-content imaging (AID 483;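 active = visual image review flags a hit and inhibition of aggregation exceeds 20%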;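 also: compound exposure lasted 3 days before fixation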;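 as to nuclei count: percent of the per-plate median nuclei count of sample wells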). The conditions noted are these: exon1htt(103Q)mCFP cell line, aggregate imaging, at 2 µM; inhibition of aggregation: stronger effect = higher value; nuclei count: measured here: cell count, toxicity.
A short description of test [3]: inhibitors of E-selectin induction by TNFa, primary screen, imaging, HUVEC, immunofluorescence, MLSMR starter and 10KST1 sets (AID 487;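 active = visually confirmed hit in the image check and inhibition above 20%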;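 as to inhibition: signal is fraction of cell area covered by stained E-selectin grains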;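 as to nuclei count: 100% = median nuclei count of all wells on the same plate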). Conditions: HUVEC TNFalpha-induced E-selectin immunofluorescence imaging, at 2 µM; inhibition: stronger effect = higher value; nuclei count: measured here: cell number, toxicity.
For test [4], the target named is Voltage-gated potassium channel subunit beta-2 (Rattus norvegicus) (UniProt P62483). Kind of test: KvBeta enzyme negative modulators, primary screen, biochemical, NADPH fluorescence (AID 622;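 active = fluorescence slope higher than the sample average by over 3 SD, cut at about -0.22 in these data, passing the limit was not always enough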;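 also: slope of raw intensity against log time taken from 70 to 1610 s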). The conditions noted are these: recombinant KvBeta, 4-cyanobenzaldehyde reduction, at 10 µM, stronger effect = higher value.
Test [5] has the same target. The experiment in a line: KvBeta positive modulators, primary screen, biochemical, NADPH fluorescence (AID 623;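 active = NADPH fluorescence slope more negative than the mean of all samples by about 3 SD, 99.7% confidence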;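 also: fluorescence intensity change per second fitted from 20 to 320 s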). The conditions noted are these: Recombinant KvBeta, NADPH fluorescence decrease slope, 10 min; at 10 µM; stronger effect = lower value.
The target of test [6] is Muscarinic acetylcholine receptor M4 (Homo sapiens) (UniProt P08173). The experiment in a line: compounds altering M4/GIRK thallium flux, either direction, primary screen, M4 allosteric agonist project, cell-based, HEK293 M4/GIRK, BTC-AM (AID 625;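 active = fluorescence slope after compound addition differing from the mean of all tested samples at 99.7% confidence, mostly higher but some lower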;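 also: thallium influx through GIRK channels coupled to M4 in HEK293 cells with BTC-AM dye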). Conditions: at 10 µM, actives lie on both sides. In a few lines: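 Assay system: HEK293 cells with M4 receptor and GIRK channels / Controls: carbachol and DMSO controls / Schedule: 1 h dye loading, 2 min kinetic read / Technique: kinetic fluorescence with BTC-AM dye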

Test [7] can be described thus: inhibitors of Sendai virus-induced IRF3 signaling, primary screen, TLR/RLR signaling modifier project, cell-based, Sendai virus stimulus, luciferase, 10K MLSCN set (AID 602276).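 Also: firefly luciferase from ISG56 promoter only with Renilla not read in this screen; 0% = Sendai virus plus DMSO and 100% = medium plus DMSO without virus.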 Conditions: HEK293 RL24 IRF3 luciferase reporter, at 10 µM, stronger effect = higher value. (A reporter such as luciferase makes a cellular process visible.)
A short description of test [8]: inhibitors of poly I:C-induced TLR3 signaling, primary screen, cell-based, poly I:C stimulus, luciferase, 10K MLSCN set (AID 602277;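 active = inhibition of the reporter signal at or above 50%; inactive = inhibition below 50%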). Conditions: HEK293-TLR3 RL24 IRF3 luciferase reporter, at 10 µM, stronger effect = higher value.

Voltage-gated potassium channel subunit beta-2 (Rattus norvegicus), sequence (P62483 whole entry, looked up): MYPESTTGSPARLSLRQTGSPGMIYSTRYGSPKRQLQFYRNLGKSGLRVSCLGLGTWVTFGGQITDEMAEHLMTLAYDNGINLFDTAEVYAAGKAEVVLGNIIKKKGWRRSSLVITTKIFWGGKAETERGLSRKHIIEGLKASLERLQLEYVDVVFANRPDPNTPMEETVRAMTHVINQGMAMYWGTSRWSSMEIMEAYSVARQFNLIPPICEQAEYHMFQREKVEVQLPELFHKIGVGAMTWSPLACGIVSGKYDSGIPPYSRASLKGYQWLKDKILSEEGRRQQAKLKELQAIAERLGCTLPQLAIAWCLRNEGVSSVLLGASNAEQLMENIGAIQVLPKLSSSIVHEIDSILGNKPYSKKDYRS
Muscarinic acetylcholine receptor M4 (Homo sapiens), sequence (P08173 whole entry, looked up): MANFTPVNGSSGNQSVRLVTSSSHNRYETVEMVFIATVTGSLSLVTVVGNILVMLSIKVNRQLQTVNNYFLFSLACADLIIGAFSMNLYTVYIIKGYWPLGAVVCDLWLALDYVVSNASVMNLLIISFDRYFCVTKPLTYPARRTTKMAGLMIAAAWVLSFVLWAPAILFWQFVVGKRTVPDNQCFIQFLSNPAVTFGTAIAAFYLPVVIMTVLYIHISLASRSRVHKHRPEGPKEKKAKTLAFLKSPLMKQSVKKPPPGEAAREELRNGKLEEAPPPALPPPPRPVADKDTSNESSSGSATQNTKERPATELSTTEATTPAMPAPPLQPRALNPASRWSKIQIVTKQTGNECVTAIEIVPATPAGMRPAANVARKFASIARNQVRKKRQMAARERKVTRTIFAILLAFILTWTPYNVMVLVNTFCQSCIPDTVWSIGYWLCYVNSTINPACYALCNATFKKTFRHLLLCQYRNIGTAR

Consider `COc1cc(NC(=O)c2ccco2)c(OC)cc1NC(=O)CCC(=O)Nc1cc(C)cc(C)c1`, for which the cell count in test [1] was 534. Further, the inhibition (commonly the change of the read-out against control, counted positive when it falls) was -0.3% (inactive) in test [1], 26.4% (inactive) in test [3], 16% (inactive) in test [7] and 27.3% (inactive) in test [8]. Also, the inhibition of aggregation in test [2] is 18.3% (inactive). For the same compound, the nuclei count in test [2] was found to be 72.2%; in test [3], 68.3%. In addition, the fluorescence slope is -0.279 (inactive) in test [4] and 0.00626 (inactive) in test [6]. The NADPH fluorescence slope in test [5] was 6.9e-06 (inactive).

`CCCC1CC(C)(C(=O)Cn2[nH]c(=O)ccc2=O)OC1=O` (centres undefined): the cell count in test [1] came out at 580. In addition, the inhibition in test [1] is -22.2% (inactive); in test [3], -76% (inactive); in test [7] it was 22.7% (inactive); in test [8] it was 25.6% (inactive). Further, the inhibition of aggregation in test [2] was -42.5% (inactive). The nuclei count in test [2] turned out to be 120%; in test [3] it was 104%. Also, the fluorescence slope in test [4] was -0.515 (inactive); in test [6] it was 0.00625 (inactive). Also, the NADPH fluorescence slope in test [5] is 0.000145 (inactive).

As for `COc1cc(=O)[nH]c(SCc2c(F)c(F)c(F)c(F)c2F)n1`, the cell count in test [1] was determined as 546. The inhibition in test [1] is 2.2% (inactive); in test [3], -11.4% (inactive); in test [7] it was -4.06% (inactive); in test [8] it was 22.3% (inactive). For the same compound, in test [2], the inhibition of aggregation is 6.7% (inactive). Moreover, the nuclei count in test [2] is 87.6%; in test [3] it was 104%. For the same compound, the fluorescence slope in test [4] was -0.436 (inactive); in test [6] it was 0.00944 (inactive). The NADPH fluorescence slope in test [5] is -4e-05 (inactive).

On to `COc1cccc(OC)c1C(=O)n1nc(C)cc1C`, for which, in test [1], the cell count was found to be 489. Moreover, the inhibition in test [1] was -18.1% (inactive); in test [3] it was -10.8% (inactive); in test [7], 14.5% (inactive); in test [8], 4.66% (inactive). For the same compound, the inhibition of aggregation in test [2] was -12.3% (inactive). The nuclei count in test [2] turned out to be 99.8%; in test [3], 95.6%. The fluorescence slope is -0.591 (inactive) in test [4] and 0.00413 (inactive) in test [6]. Also, the NADPH fluorescence slope in test [5] was -3.7e-05 (inactive).

Regarding `COc1cc2[nH]c(=O)n(CCC(=O)N3CCc4ccccc4C3)c(=O)c2cc1OC`, the cell count in test [1] amounted to 452. For the same compound, the inhibition in test [1] was -20.3% (inactive); in test [3] it was -83.3% (inactive); in test [7], 14.4% (inactive); in test [8], -15.8% (inactive). In addition, the inhibition of aggregation in test [2] is 6.9% (inactive). The values for the nuclei count in test [2] and in test [3] were 94.4% and 108%, respectively. The fluorescence slope in test [4] was -0.15 (inactive); in test [6], 0.00747 (inactive). Moreover, the NADPH fluorescence slope in test [5] was -9.5e-06 (inactive).

Consider `CCOC(=O)Nc1ccc(OC)cc1S(=O)(=O)N1CCCCC1`, for which the cell count in test [1] amounted to 714. Further, the inhibition is 3.3% (inactive) in test [1], -14.6% (inactive) in test [3], 11.7% (inactive) in test [7] and 17% (inactive) in test [8]. In addition, the inhibition of aggregation in test [2] is -24% (inactive). Further, the nuclei count in test [2] was determined as 87.3%; in test [3] it was 111%. In addition, the values for the fluorescence slope in test [4] and in test [6] were -0.586 (inactive) and 0.00355 (inactive), respectively. Besides, in test [5], the NADPH fluorescence slope was 2.6e-05 (inactive).

Regarding `CCOC(=O)N1CCN(C(=O)C2CC(=O)N(Cc3ccc(OC)cc3)C2)CC1` (centres undefined), the cell count in test [1] is 607. For the same compound, the inhibition was -14.6% (inactive) in test [1], -28.6% (inactive) in test [3], 13.3% (inactive) in test [7] and 18.5% (inactive) in test [8]. Further, the inhibition of aggregation in test [2] is -1.6% (inactive). Further, the nuclei count in test [2] was determined as 112%; in test [3], 111%. The fluorescence slope in test [4] is -0.566 (inactive); in test [6], 0.0052 (inactive). Also, the NADPH fluorescence slope in test [5] is -1e-05 (inactive).

On to `Cc1ccc(NC(=O)CNc2cccc(C)c2C)c(C)c1`, for which the cell count in test [1] stood at 505. The inhibition was 2.5% (inactive) in test [1], -54.3% (inactive) in test [3], 5.56% (inactive) in test [7] and -4.35% (inactive) in test [8]. Moreover, the inhibition of aggregation in test [2] is -48.7% (inactive). For the same compound, the nuclei count turned out to be 12.5% in test [2] and 107% in test [3]. Further, the values for the fluorescence slope in test [4] and in test [6] were -0.517 (inactive) and 0.00498 (inactive), respectively. For the same compound, the NADPH fluorescence slope in test [5] was -7.1e-05 (inactive).

For `CCN(C(=O)c1c(-c2ccccc2)noc1C)c1ccccc1`, the cell count in test [1] is 600. For the same compound, the inhibition in test [1] is 1% (inactive); in test [3], -39.7% (inactive); in test [7], 22.5% (inactive); in test [8], 22.7% (inactive). The inhibition of aggregation in test [2] is 1.1% (inactive). The nuclei count stood at 106% in test [2] and 95.6% in test [3]. Also, the results for the fluorescence slope in test [4] and in test [6] were -0.534 (inactive) and 0.00432 (inactive), respectively. Also, in test [5], the NADPH fluorescence slope was -1.1e-05 (inactive).

Turning to `N#CC1=C(N)SC(N)=C(C#N)C1CCc1ccccc1`, the cell count in test [1] was 300. For the same compound, the inhibition in test [1] was -3.2% (inactive); in test [3] it was -171% (inactive); in test [7], 18% (inactive); in test [8], 26.3% (inactive). Besides, the inhibition of aggregation in test [2] was -16.8% (inactive). Besides, the nuclei count is 83% in test [2] and 104% in test [3]. Moreover, the fluorescence slope in test [4] is -0.543 (inactive); in test [6] it was 0.00612 (inactive). In addition, in test [5], the NADPH fluorescence slope is -2e-06 (inactive).

As to `CC12C(=O)N(CCC(=O)O)C(=O)C1C1C=CC2C1` (centres undefined), the cell count in test [1] was determined as 666. The inhibition in test [1] was 23.6% (active); in test [3], 7.8% (inactive); in test [7], 17.6% (inactive); in test [8], 21.9% (inactive). For the same compound, the inhibition of aggregation in test [2] is 3.1% (inactive). Besides, the figures for the nuclei count in test [2] and in test [3] were 99.2% and 114%, respectively. Further, the fluorescence slope in test [4] is -0.456 (inactive); in test [6], 0.00503 (inactive). Besides, in test [5], the NADPH fluorescence slope was -4.5e-05 (inactive).

In the case of `COC(=O)c1[nH]c2cc(OC)ccc2c1NC(=O)CN1CCOCC1`, the cell count in test [1] was determined as 346. Besides, the inhibition in test [1] was 1.4% (inactive); in test [3], -117% (inactive); in test [7], 13.1% (inactive); in test [8], 7.58% (inactive). For the same compound, in test [2], the inhibition of aggregation is -17.1% (inactive). In addition, the nuclei count was found to be 105% in test [2] and 117% in test [3]. In addition, the results for the fluorescence slope in test [4] and in test [6] were -0.535 (inactive) and 0.00517 (inactive), respectively. The NADPH fluorescence slope in test [5] is -1.7e-05 (inactive).

Consider `CC(=O)Nc1ccc(Cl)cc1C(=O)O`, for which the cell count in test [1] came to 236. Besides, the inhibition in test [1] was 1.3% (inactive); in test [3], 35.3% (inactive); in test [7], 20.8% (inactive); in test [8], 16.7% (inactive). Further, in test [2], the inhibition of aggregation was -13.3% (inactive). The nuclei count in test [2] was found to be 74.7%; in test [3] it was 74.6%. Further, the fluorescence slope in test [4] is -0.519 (inactive); in test [6], 0.00503 (inactive). For the same compound, the NADPH fluorescence slope in test [5] was 8e-06 (inactive).

For the compound `CC(C)CCNC(=O)CCNS(=O)(=O)c1ccc(Cl)cc1`, in test [1], the cell count is 538. Also, the inhibition in test [1] is -19.2% (inactive); in test [3], -36.9% (inactive); in test [7], 22.9% (inactive); in test [8], 25.9% (inactive). In addition, the inhibition of aggregation in test [2] is 1.9% (inactive). In addition, the nuclei count in test [2] was determined as 79.8%; in test [3], 91.3%. In addition, the fluorescence slope in test [4] is -0.566 (inactive); in test [6] it was 0.00577 (inactive). Further, in test [5], the NADPH fluorescence slope is -1.2e-05 (inactive).
